According to ChEMBL document CHEMBL4350961, “Discovery of Pyrrolo[3,2- d]pyrimidin-4-one Derivatives as a New Class of Potent and Cell-Active Inhibitors of P300/CBP-Associated Factor Bromodomain” (J Med Chem, 2019):
Activity calls are given as the source filed them. The rule behind the calls is not given here.

Tests used:
[1] = biological target: Tyrosine-protein kinase FRK (Homo sapiens) (UniProt P42685); test: Inhibition of human PTK5 (218 to end residues) using GGEEEEYFELVKKKK as substrate measured after 40 mins in presence of [gamma33P]ATP by scintillation counting method
Summary of the method: (§1)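 Kinase panel of 422 kinases screened by Eurofins KinaseProfiler at a single test-compound concentration of 10 µM.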

Peregrin (Homo sapiens) [2] = biological target: Peregrin (Homo sapiens) (UniProt P55201); test: Binding affinity to human N-terminal His-tagged BRPF1 assessed as change in melting temperature at 10 uM by SYPRO orange dye-based fluorescence assay
Chain of Peregrin (Homo sapiens) (P55201 whole entry, the tested form may be a part): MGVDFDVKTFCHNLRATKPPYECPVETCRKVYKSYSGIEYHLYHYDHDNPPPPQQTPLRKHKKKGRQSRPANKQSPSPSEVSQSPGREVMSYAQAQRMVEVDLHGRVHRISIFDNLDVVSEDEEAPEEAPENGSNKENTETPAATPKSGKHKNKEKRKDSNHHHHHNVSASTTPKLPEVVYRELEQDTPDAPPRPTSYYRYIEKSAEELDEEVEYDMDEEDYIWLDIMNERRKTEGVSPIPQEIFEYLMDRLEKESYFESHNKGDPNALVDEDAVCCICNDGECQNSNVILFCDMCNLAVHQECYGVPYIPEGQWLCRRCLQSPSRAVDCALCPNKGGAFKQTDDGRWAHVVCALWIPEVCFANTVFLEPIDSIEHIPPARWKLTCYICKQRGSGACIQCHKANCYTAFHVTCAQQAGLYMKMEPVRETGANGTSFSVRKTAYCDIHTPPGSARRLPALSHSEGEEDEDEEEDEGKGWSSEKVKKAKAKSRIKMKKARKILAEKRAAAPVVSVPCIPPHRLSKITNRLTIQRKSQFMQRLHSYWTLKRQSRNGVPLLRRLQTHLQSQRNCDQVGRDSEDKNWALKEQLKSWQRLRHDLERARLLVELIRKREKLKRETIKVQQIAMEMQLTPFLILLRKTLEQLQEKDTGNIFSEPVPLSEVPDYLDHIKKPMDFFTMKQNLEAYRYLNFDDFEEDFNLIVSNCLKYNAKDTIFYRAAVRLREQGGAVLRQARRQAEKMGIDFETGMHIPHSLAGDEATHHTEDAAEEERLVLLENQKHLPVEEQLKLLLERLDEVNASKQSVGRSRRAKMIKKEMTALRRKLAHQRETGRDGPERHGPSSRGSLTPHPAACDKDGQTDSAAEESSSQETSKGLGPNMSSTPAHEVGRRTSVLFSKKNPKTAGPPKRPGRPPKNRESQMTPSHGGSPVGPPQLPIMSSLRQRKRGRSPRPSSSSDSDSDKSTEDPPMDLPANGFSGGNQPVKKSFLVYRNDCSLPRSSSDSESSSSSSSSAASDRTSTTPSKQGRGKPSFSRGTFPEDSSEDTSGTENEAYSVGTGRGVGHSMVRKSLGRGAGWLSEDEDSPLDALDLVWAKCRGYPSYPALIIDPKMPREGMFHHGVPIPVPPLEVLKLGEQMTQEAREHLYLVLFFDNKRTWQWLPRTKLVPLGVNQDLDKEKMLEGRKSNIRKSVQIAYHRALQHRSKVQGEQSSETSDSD
Summary of the method: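 Thermal shift with His-tagged human bromodomain at 2 μM final in 10 mM HEPES pH 7.5, 500 mM NaCl. Compound at 10 μM final with 0.1% DMSO; SYPRO Orange at 1:1000. Equilibrated 3 min at 25 °C, then heated from 25 to 95 °C at 1 °C/min. Melting temperature shift taken from fluorescence; at least duplicate.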

Peregrin (Homo sapiens) [3] = biological target: Peregrin (Homo sapiens) (UniProt P55201); test: Binding affinity to human partial length BRPF1 (E627 to G740 residues) expressed in bacterial expression system at 1 uM by BROMOscan assay
Summary of the method: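 BROMOscan bromodomain cross-screen run by an outside service, compound at 1 µM against 32 recombinant bromodomains. Binding given as percent of control.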

[4] = biological target: 5'-AMP-activated protein kinase catalytic subunit alpha-2 (Homo sapiens) (UniProt P54646); test: Inhibition of recombinant full-length human AMPKalpha2 at 10 uM using AMARAASAAALARRR as substrate measured after 40 mins in presence of [gamma33P]ATP by scintillation counting method
[5] = biological target: Bone morphogenetic protein receptor type-1B (Homo sapiens) (UniProt O00238); test: Inhibition of recombinant human ALK6 (148 to end residues) at 10 uM using casein as substrate measured after 40 mins in presence of [gamma33P]ATP by scintillation counting method
Chain of Bone morphogenetic protein receptor type-1B (Homo sapiens) (O00238 whole entry): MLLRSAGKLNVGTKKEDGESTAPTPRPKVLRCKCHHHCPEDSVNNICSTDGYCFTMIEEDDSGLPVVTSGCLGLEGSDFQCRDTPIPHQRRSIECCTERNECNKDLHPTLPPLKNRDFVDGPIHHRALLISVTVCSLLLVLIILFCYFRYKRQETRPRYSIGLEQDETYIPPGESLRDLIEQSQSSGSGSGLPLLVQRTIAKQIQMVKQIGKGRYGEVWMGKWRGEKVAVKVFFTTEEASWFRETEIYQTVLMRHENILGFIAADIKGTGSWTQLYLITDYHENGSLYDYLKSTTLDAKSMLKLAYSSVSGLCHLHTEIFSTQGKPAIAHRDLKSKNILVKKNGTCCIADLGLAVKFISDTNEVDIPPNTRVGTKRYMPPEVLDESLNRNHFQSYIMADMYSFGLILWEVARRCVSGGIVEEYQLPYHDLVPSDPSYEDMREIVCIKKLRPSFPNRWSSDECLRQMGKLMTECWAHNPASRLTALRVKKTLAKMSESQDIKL

[6] = biological target: CDK17/Cyclin-Y (Homo sapiens) (UniProt Q00537+Q8ND76); test: Inhibition of human CDK17/cyclinY at 10 uM using PKSPKARKKL as substrate measured after 120 mins in presence of [gamma33P]ATP by scintillation counting method; format: protein-complex assay; summary of the method: as §1
[7] = biological target: Cyclin-dependent kinase-like 3 (Homo sapiens) (UniProt Q8IVW4); test: Inhibition of recombinant human full-length CDKL3 (1 to 303 residues) at 10 uM using RRRFRPASPLRGP as substrate measured after 120 mins in presence of [gamma33P]ATP by scintillation counting method
Chain of Cyclin-dependent kinase-like 3 (Homo sapiens) (Q8IVW4 whole entry, looked up, the tested form may be a part): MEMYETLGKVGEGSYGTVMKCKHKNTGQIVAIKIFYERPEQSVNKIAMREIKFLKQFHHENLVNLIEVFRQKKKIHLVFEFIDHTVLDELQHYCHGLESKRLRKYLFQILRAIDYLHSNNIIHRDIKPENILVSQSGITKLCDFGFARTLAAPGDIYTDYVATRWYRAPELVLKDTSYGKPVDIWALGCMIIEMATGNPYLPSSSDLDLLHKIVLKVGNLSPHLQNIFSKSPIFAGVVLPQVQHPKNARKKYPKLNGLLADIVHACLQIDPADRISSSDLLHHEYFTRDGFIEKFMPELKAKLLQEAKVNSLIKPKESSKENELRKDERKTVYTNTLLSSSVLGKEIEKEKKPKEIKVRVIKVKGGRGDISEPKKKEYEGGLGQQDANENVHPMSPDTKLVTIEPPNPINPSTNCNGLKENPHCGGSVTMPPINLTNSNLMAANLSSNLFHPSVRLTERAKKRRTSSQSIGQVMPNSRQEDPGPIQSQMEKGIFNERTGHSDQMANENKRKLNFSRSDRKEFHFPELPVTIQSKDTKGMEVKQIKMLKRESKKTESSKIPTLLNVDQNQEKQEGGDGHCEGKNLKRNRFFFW

[8] = system: Mast/stem cell growth factor receptor Kit (Homo sapiens), P10721 [D816H]; test: Inhibition of recombinant human c-Kit D816H mutant (544 to end residues) at 10 uM using GGMEDIYFEFMGGKKK as substrate measured after 40 mins in presence of [gamma33P]ATP by scintillation counting method
[9] = biological target: Tyrosine-protein kinase Fer (Homo sapiens) (UniProt P16591); test: Inhibition of recombinant human FER (541 to end residues) at 10 uM using KKKSPGEYVNIEFG as substrate measured after 40 mins in presence of [gamma33P]ATP by scintillation counting method
[10] = biological target: Fibroblast growth factor receptor 1 (Homo sapiens) (UniProt P11362); test: Inhibition of recombinant human FGFR1 (456 to 765 residues) at 10 uM using KKKSPGEYVNIEFG as substrate measured after 40 mins in presence of [gamma33P]ATP by scintillation counting method
Chain of Fibroblast growth factor receptor 1 (Homo sapiens) (P11362 22-822 limits assumed): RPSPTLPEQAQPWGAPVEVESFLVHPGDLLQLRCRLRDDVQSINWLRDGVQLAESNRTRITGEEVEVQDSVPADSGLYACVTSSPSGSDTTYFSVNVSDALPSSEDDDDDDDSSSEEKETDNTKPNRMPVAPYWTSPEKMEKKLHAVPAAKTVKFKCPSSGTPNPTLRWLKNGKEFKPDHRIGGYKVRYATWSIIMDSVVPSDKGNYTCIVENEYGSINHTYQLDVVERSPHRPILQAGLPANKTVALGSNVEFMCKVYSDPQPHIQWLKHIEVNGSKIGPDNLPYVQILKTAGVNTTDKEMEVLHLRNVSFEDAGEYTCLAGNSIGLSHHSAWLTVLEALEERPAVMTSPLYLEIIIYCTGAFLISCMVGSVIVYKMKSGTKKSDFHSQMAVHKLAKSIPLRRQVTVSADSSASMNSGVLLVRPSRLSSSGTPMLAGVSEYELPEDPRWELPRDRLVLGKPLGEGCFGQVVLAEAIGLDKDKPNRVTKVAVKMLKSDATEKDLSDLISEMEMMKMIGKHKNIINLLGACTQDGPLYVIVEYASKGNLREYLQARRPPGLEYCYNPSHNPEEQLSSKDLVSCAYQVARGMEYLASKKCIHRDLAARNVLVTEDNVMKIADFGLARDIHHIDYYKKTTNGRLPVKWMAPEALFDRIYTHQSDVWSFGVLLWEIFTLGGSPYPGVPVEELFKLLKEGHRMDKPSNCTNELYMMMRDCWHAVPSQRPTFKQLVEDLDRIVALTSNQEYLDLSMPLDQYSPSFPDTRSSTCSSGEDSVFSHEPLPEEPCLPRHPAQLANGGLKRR

[11] = system: Receptor-type tyrosine-protein kinase FLT3 (Homo sapiens), P36888 [D835Y]; test: Inhibition of recombinant human Flt3 D835Y mutant (564 to end residues) at 10 uM using EAIYAAPFAKKK as substrate measured after 40 mins in presence of [gamma33P]ATP by scintillation counting method
[12] = biological target: Serine/threonine-protein kinase haspin (Homo sapiens) (UniProt Q8TF76); test: Inhibition of recombinant human haspin (471 to end residues) at 10 uM using RARTLSFAEPG as substrate measured after 40 mins in presence of [gamma33P]ATP by scintillation counting method
[13] = system: Platelet-derived growth factor receptor alpha (Homo sapiens), P16234 [D842V]; test: Inhibition of recombinant human PDGFRalpha D842V mutant (550 to end residues) at 10 uM using GGMEDIYFEFMGGKKK as substrate measured after 40 mins in presence of [gamma33P]ATP by scintillation counting method
Chain of Platelet-derived growth factor receptor alpha (Homo sapiens), P16234 [D842V] (P16234 whole entry D842V): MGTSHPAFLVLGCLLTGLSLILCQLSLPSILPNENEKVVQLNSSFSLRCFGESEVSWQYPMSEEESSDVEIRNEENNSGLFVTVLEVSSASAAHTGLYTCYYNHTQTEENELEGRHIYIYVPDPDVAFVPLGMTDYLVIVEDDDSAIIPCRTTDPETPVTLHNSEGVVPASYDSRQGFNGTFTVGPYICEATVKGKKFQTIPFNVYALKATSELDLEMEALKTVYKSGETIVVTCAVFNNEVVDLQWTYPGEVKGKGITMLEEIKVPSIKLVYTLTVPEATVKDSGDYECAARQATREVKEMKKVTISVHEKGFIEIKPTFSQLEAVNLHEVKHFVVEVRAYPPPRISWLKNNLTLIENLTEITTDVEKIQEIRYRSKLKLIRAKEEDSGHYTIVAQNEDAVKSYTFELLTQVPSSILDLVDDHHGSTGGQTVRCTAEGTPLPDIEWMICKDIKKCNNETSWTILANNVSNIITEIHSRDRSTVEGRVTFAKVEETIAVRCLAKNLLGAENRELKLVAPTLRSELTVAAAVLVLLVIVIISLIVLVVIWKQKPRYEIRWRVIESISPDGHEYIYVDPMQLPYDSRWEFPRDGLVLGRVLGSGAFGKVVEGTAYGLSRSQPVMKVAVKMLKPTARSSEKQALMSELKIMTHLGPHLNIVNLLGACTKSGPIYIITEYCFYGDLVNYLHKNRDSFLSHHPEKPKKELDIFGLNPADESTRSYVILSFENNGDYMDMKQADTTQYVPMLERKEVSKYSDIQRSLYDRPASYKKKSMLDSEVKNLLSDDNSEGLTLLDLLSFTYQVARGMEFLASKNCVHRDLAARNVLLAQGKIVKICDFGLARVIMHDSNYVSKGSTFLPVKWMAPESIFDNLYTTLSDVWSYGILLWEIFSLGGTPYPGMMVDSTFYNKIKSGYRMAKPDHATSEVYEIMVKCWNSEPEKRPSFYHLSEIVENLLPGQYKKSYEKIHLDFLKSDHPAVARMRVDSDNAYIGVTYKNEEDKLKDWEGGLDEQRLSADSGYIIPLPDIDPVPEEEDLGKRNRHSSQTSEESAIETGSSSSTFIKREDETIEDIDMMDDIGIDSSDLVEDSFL

[14] = system: Mitogen-activated protein kinase 14 (Homo sapiens), Q16539 [T106M]; test: Inhibition of recombinant full-length human SAPK2a T106M mutant at 10 uM using myelin basic protein as substrate measured after 40 mins in presence of [gamma33P]ATP by scintillation counting method
Chain of Mitogen-activated protein kinase 14 (Homo sapiens), Q16539 [T106M] (Q16539 whole entry T106M): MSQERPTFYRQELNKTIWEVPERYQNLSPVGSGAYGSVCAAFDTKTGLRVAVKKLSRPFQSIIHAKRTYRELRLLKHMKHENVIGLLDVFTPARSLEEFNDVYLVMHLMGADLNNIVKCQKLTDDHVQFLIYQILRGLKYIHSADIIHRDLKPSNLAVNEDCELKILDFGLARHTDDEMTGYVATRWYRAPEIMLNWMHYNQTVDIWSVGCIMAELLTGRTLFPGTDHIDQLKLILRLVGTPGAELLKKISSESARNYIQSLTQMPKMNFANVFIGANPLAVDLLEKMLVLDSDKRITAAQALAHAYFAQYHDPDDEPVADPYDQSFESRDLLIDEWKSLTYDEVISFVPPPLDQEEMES

[15] = biological target: Mitogen-activated protein kinase 11 (Homo sapiens) (UniProt Q15759); test: Inhibition of recombinant full-length human SAPK2b at 10 uM using myelin basic protein as substrate measured after 40 mins in presence of [gamma33P]ATP by scintillation counting method
[16] = biological target: Mitogen-activated protein kinase 12 (Homo sapiens) (UniProt P53778); test: Inhibition of recombinant full-length human SAPK3 at 10 uM using myelin basic protein as substrate measured after 40 mins in presence of [gamma33P]ATP by scintillation counting method
[17] = system: Serine/threonine-protein kinase Sgk2 (Homo sapiens), Q9HBY8 [S416D]; test: Inhibition of recombinant human SGK2 S416D mutant (54 to end residues) at 10 uM using GRPRTSSFAEGKK as substrate measured after 40 mins in presence of [gamma33P]ATP by scintillation counting method
Chain of Serine/threonine-protein kinase Sgk2 (Homo sapiens), Q9HBY8 [S416D] (Q9HBY8 1-367 with tags or gaps S416D): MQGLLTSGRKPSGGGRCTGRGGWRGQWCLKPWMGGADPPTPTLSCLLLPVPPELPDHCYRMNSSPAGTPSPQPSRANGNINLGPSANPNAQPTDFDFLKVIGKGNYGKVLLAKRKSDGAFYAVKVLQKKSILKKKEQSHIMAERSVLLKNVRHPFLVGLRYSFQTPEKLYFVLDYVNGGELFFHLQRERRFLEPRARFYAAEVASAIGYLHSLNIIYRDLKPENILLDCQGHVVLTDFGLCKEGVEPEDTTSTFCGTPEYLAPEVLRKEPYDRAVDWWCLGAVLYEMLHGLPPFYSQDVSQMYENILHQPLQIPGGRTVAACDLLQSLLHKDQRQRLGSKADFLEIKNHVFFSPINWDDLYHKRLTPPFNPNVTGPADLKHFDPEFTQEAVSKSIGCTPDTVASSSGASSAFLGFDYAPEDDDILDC

[18] = biological target: Proto-oncogene tyrosine-protein kinase Src (Homo sapiens) (UniProt P12931); test: Inhibition of human Src (1 to 530 residues) using GGEEEEYFELVKKKK as substrate measured after 40 mins in presence of [gamma33P]ATP by scintillation counting method
[19] = biological target: TGF-beta receptor type-2 (Homo sapiens) (UniProt P37173); test: Inhibition of human TGFBR2 (188 to end residues) using myelin basic protein as substrate measured after 120 mins in presence of [gamma33P]ATP by scintillation counting method
[20] = biological target: High affinity nerve growth factor receptor (Homo sapiens) (UniProt P04629); test: Inhibition of human TrkA (440 to end residues) using KKKSPGEYVNIEFG as substrate measured after 40 mins in presence of [gamma33P]ATP by scintillation counting method
[21] = biological target: Serine/threonine-protein kinase WNK4 (Homo sapiens) (UniProt Q96J92); test: Inhibition of human WNK4 using myelin basic protein as substrate measured after 120 mins in presence of [gamma33P]ATP by scintillation counting method
[22] = system: PI3-kinase p110-alpha/p85-alpha (Homo sapiens), P27986+P42336 [E542K]; test: Inhibition of recombinant full-length mouse PI3K p110alpha/p85alpha E542K mutant at 10 uM using phosphatidylinositol-4, 5-bisphosphate as substrate measured after 40 mins by HTRF assay; format: protein-complex assay

CN1C[C@H](Nc2nc3cc[nH]c3c(=O)n2C)C[C@H](c2ccc3c(c2)OCCO3)C1
inhibition [1]: inactive | ΔTm (Peregrin (Homo sapiens) [2]): 2.6 °C | Activity (Peregrin (Homo sapiens) [3]): Active | inhibition [4]: inactive | inhibition [5]: inactive | inhibition [6]: inactive | inhibition [7]: inactive | inhibition [8]: inactive | inhibition [9]: inactive | inhibition [10]: inactive | inhibition [11]: inactive | inhibition [12]: inactive | inhibition [13]: inactive | inhibition [14]: inactive | inhibition [15]: inactive | inhibition [16]: inactive | inhibition [17]: inactive | inhibition [18]: inactive | inhibition [19]: inactive | inhibition [20]: inactive | inhibition [21]: inactive | inhibition [22]: inactive
